Measurements: ChEMBL document CHEMBL3585276, “Topoisomerase I and II inhibitory activity, cytotoxicity, and structure-activity relationship study of dihydroxylated 2,6-diphenyl-4-aryl pyridines” (Bioorg Med Chem, 2015)

How the values were obtained:
T47D = assay: Cytotoxicity against human T47D cells measured on day 4 by CCK8 assay; format: functional, cell-based; details: 96 h
Method in brief: (§1)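 Cells seeded at […], grown overnight in medium with 10% FBS at 37 °C under 5% CO2. On day 2 they were serum-starved 4 h, then exposed to graded compound concentrations. On day 4 CCK-8 was added for a further 4 h and absorbance read at 450 nm. IC50 came from a four-parameter logistic fit, mean ± SD of three experiments in triplicate.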

HCT-15 = assay: Cytotoxicity against human HCT15 cells measured on day 4 by CCK8 assay; format: functional, cell-based; details: HCT-15, 96 h; method in brief: as §1
DU-145 = assay: Cytotoxicity against human DU145 cells measured on day 4 by CCK8 assay; format: functional, cell-based; details: DU-145, 96 h; method in brief: as §1
[1] = target: DNA topoisomerase 2-alpha (Homo sapiens) (UniProt P11388); assay: Inhibition of recombinant human DNA topoisomerase-2alpha using supercoiled pBR322 plasmid DNA as substrate at 100 uM after 30 mins by agarose gel electrophoresis relative to control
Chain of DNA topoisomerase 2-alpha (Homo sapiens) (P11388 whole entry): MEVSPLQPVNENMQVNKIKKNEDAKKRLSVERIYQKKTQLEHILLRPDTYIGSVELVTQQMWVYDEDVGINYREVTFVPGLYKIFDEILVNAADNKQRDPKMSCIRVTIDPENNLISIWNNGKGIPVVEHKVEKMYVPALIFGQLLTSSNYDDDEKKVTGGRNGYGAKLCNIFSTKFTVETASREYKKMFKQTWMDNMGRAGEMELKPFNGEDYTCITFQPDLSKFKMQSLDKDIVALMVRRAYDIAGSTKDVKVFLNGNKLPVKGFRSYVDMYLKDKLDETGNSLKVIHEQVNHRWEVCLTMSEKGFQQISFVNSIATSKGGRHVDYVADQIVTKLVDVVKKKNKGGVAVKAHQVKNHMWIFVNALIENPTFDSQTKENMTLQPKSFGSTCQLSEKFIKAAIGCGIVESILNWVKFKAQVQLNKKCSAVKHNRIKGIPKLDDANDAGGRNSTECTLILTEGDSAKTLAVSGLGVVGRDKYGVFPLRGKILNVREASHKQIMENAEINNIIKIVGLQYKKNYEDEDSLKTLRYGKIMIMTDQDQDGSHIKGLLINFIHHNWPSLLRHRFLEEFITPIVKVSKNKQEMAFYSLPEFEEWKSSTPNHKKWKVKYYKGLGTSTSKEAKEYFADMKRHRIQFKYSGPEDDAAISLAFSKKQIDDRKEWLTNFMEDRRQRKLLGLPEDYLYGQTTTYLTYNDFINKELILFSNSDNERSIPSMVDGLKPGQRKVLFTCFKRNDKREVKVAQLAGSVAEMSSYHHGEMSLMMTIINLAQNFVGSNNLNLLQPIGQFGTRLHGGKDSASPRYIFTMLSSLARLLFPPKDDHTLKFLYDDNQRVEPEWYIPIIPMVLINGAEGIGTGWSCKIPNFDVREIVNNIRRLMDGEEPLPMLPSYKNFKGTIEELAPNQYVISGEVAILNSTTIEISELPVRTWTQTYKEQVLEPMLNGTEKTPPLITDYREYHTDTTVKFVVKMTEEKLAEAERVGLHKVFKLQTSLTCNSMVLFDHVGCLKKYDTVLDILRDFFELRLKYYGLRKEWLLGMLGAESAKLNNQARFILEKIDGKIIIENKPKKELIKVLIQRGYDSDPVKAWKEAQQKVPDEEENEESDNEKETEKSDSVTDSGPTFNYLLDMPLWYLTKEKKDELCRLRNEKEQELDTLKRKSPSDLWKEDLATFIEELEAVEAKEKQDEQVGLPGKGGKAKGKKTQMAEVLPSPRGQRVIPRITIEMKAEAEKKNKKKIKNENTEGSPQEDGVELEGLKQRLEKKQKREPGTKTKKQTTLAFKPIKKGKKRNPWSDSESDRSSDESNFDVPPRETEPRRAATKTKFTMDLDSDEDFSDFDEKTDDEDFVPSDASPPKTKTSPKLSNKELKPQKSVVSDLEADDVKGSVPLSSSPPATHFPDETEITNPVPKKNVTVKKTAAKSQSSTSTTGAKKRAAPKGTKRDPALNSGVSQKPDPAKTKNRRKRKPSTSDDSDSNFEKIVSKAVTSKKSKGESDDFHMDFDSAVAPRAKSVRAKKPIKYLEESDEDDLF
Method in brief: (§2)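 200 ng supercoiled pBR322 with 1 unit human topo II, incubated 30 min at 30 °C with or without compound in 10 mM Tris–HCl pH 7.9, 50 mM NaCl, 5 mM MgCl2, 1 mM EDTA, 1 mM ATP and 15 µg/mL BSA. Reaction was stopped with 7 mM EDTA and run on 1% agarose in TAE at 25 V. Gel was stained with ethidium bromide, visualized under UV, and supercoiled DNA quantitated densitometrically.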

[2] = target: T1, DNA topoisomerase 1 (Homo sapiens) (UniProt P11387); assay: Inhibition of recombinant human DNA topoisomerase-1 assessed as relaxation of supercoiled DNA pBR322 at 20 uM after 30 mins by agarose gel electrophoresis relative to control
T1 sequence (whole entry): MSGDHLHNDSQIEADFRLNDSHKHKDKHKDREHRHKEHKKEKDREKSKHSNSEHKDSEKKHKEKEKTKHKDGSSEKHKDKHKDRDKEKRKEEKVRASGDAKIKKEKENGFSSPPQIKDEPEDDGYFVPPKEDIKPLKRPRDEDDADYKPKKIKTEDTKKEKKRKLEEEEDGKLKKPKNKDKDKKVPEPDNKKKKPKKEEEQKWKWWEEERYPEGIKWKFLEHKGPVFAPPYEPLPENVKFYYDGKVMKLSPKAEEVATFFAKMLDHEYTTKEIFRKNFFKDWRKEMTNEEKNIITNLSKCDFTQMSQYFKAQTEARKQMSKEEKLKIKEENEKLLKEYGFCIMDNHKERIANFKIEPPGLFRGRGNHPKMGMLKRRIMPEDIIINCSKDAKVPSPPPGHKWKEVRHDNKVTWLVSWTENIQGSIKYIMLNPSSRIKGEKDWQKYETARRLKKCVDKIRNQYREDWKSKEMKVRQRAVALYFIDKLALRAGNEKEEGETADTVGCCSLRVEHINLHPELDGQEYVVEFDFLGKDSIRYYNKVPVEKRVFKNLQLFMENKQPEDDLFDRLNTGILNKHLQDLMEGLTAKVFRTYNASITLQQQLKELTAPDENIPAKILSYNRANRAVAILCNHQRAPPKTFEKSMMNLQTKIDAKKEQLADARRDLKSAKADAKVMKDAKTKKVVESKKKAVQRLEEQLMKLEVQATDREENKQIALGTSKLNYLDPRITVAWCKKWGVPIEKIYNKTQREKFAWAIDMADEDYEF
Method in brief: (§3)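 Relaxation assay with 100 ng pBR322 plasmid DNA and 1 unit recombinant human topo I. Buffer was 10 mM Tris–HCl pH 7.9, 150 mM NaCl, 0.1% BSA, 1 mM spermidine and 5% glycerol, incubated 37 °C for 30 min with or without compound. Products were run on a 1% agarose gel in TAE at 15 V for 7 h and stained with ethidium bromide (0.5 µg/mL) for 30 min.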

[3] = target: T1, DNA topoisomerase 1 (Homo sapiens); assay: Inhibition of recombinant human DNA topoisomerase-1 assessed as relaxation of supercoiled DNA pBR322 at 100 uM after 30 mins by agarose gel electrophoresis relative to control; method in brief: as §3
HeLa = assay: Cytotoxicity against human HeLa cells measured on day 4 by CCK8 assay; format: functional, cell-based; details: 96 h; method in brief: as §1
[4] = target: DNA topoisomerase 2-alpha (Homo sapiens) (UniProt P11388); assay: Inhibition of recombinant human DNA topoisomerase-2alpha using supercoiled pBR322 plasmid DNA as substrate at 20 uM after 30 mins by agarose gel electrophoresis relative to control; method in brief: as §2

Row | SMILES | IC50 (T47D) | IC50 (HCT-15) | IC50 (DU-145) | inhibition [1] | inhibition [2] | inhibition [3] | IC50 (HeLa) | inhibition [4]
1 | Oc1ccccc1-c1cc(-c2cccnc2)cc(-c2ccccc2O)n1 | > 50000 nM | > 50000 nM | > 50000 nM | 5.2% | 0% | 66.4% | > 50000 nM | –
2 | Oc1cccc(-c2cc(-c3ccccn3)cc(-c3ccccc3O)n2)c1 | 2560 nM | > 50000 nM | 17000 nM | 62.5% | 0.1% | 35.4% | 2020 nM | 1.5%
3 | Oc1ccc(-c2cc(-c3ccccn3)cc(-c3ccc(O)cc3)n2)cc1 | 1040 nM | > 50000 nM | > 50000 nM | 27.4% | – | 1.4% | > 50000 nM | –
4 | COc1cc([C@@H]2c3cc4c(cc3[C@@H](O[C@@H]3O[C@@H]5CO[C@@H](C)O[C@H]5[C@H](O)[C@H]3O)[C@H]3COC(=O)[C@H]23)OCO4)cc(OC)c1O [ETOPOSIDE] | 13700 nM | 18900 nM | 2090 nM | – | – | – | 7320 nM | –
5 | Oc1ccc(-c2cc(-c3ccco3)cc(-c3cccc(O)c3)n2)cc1 | 1280 nM | 840 nM | 2070 nM | 92.8% | 1.5% | 100% | 5170 nM | 21.8%
6 | Oc1ccc(-c2cc(-c3ccoc3)cc(-c3cccc(O)c3)n2)cc1 | 2610 nM | 930 nM | 2700 nM | 95% | 1.3% | 37.4% | 3310 nM | 19.7%
7 | CC[C@@]1(O)C(=O)OCc2c1cc1n(c2=O)Cc2cc3ccccc3nc2-1 [CAMPTOTHECIN] | 1840 nM | 2820 nM | 20 nM | – | – | – | 180 nM | –
8 | Oc1cccc(-c2cc(-c3ccccn3)cc(-c3cccc(O)c3)n2)c1 | 1410 nM | 3510 nM | 3610 nM | 52.2% | – | 8.3% | 6500 nM | 4.3%
9 | Oc1ccc(-c2cc(-c3cccnc3)cc(-c3ccccc3O)n2)cc1 | > 50000 nM | > 50000 nM | > 50000 nM | 8.3% | 0% | 1.5% | > 50000 nM | –
10 | Oc1ccccc1-c1cc(-c2ccoc2)cc(-c2ccccc2O)n1 | > 50000 nM | > 50000 nM | > 50000 nM | 12.2% | – | 1% | > 50000 nM | –
11 | Oc1ccc(-c2cc(-c3cccs3)cc(-c3ccccc3O)n2)cc1 | > 50000 nM | > 50000 nM | > 50000 nM | 76.4% | 2% | 72.2% | > 50000 nM | 30.2%
12 | Oc1ccc(-c2cc(-c3cccnc3)cc(-c3ccc(O)cc3)n2)cc1 | 2030 nM | 840 nM | 240 nM | 65.8% | 5% | 8.7% | 600 nM | 25.7%
13 | Oc1cccc(-c2cc(-c3ccco3)cc(-c3ccccc3O)n2)c1 | 820 nM | > 50000 nM | 1790 nM | 81.2% | 0% | 90.1% | > 50000 nM | 21.5%
14 | Oc1cccc(-c2cc(-c3ccoc3)cc(-c3cccc(O)c3)n2)c1 | 2590 nM | 1020 nM | 1650 nM | 7.3% | 2% | 44.2% | 4630 nM | –
15 | Oc1ccc(-c2cc(-c3cccs3)cc(-c3ccc(O)cc3)n2)cc1 | 11700 nM | > 50000 nM | 2190 nM | 74.6% | 0.9% | 86.3% | > 50000 nM | 30.3%
